Data on 5 substances can be found in paper PMC4174992 (The Journal of Physical Chemistry. B, 2014).

Like-named read-outs stand apart in the source and are kept apart here.

For data set [1] the following is noted: cited from earlier work.
Data set [2] relates to embryonic rat hippocampal neurons. Conditions: Busciglio and co-workers; cited from earlier work.
A short description of another data set: Atomic force microscopy. It is filed as physicochemical. The gist of the method:
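Samples were N-acetyl/C-amide peptides at 200 μM in water, with no buffer, to slow aggregation and limit charge screening. Peptide stocks were made in filtered deionized water, flash-frozen and kept at −80 °C. AFM height images were taken at 1 Hz with 512 × 512 points, fibrils masked and first-order flattened. Each fibril or granular-aggregate height and length is the mean of 20 measurements.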

A short description of data set [3]: Ion-mobility mass spectrometry. As to conditions: IM-MS, 200 μM in water. Format: physicochemical.

Take NFLVHSS: in data set [1] (PDB ID 3FTH), the “aggregation strength (class 6 steric zipper)” value (“aggregation strength” for short) is given as “weakly aggregating”.

As to Aβ(1–40): full length Aβ isoform, the “result compared with Aβ(25–35) effect on neurons” value in data set [2] is on record as “similar”.

With “Ac-Aβ(25–35)-NH2: amphipathic amyloid-β fragment containing the hydrophobic hexapeptide GAIIGL (Ac-GSNKGAIIGLM-NH2; UniProt P05067 696-706, looked up, fragment)”, the “aggregates observed by AFM (1 week)” value in “Atomic force microscopy” (1 week incubated, 200 μM in water, mixture at 1:1) is recorded as “abundant fibrillar aggregates”. Besides, the “time to fibrillar aggregates” value in the data set “Atomic force microscopy” (fresh peptide, in water) was “within an hour”. In data set [3] (heteroligomers from 1:1 mixture), the largest oligomers observed entry is “hexamers and nonamers”. In addition, the “onset of cross-section deviation from isotropic oligomer model” value in data set [3] (indicates extended oligomers) is “starting at the trimer stage”.

Take YVVFV: the “aggregation strength” value in data set [1] (PDB 4OLR / 4ONK) is listed as “weakly aggregating”.

For YVVFL, the “aggregation strength” value in data set [1] (PDB 4OLR / 4ONK) is listed as “weakly aggregating”.
